Measured values reported in ChEMBL document CHEMBL4257453, “Identification of karanjin isolated from the Indian beech tree as a potent CYP1 enzyme inhibitor with cellular efficacy via screening of a natural product repository” (Medchemcomm, 2018).

What was measured:
CYP1B1 = biological target: T1, CYP1B1 (Homo sapiens, UniProt Q16678); experiment: Inhibition of recombinant human CYP1B1 expressed in baker's yeast-derived microsomes (Sacchrosomes) at 10 uM using 7-ethoxyresorufin substrate by EROD assay relative to control; format: ADME; conditions: probe 7-ethoxyresorufin
T1 sequence (Q16678 whole entry): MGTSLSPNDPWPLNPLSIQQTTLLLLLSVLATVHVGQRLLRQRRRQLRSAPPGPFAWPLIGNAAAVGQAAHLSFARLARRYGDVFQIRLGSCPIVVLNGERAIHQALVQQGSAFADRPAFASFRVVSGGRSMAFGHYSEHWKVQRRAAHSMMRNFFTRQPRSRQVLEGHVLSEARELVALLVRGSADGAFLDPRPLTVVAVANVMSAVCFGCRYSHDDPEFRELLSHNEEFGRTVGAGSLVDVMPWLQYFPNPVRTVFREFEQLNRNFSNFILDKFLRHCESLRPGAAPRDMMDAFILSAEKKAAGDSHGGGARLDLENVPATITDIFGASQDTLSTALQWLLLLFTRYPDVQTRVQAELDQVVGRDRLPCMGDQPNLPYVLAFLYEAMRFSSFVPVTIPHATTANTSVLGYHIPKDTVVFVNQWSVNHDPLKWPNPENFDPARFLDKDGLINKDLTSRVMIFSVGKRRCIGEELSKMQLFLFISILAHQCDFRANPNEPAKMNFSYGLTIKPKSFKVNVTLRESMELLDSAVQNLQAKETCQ
Summary of the method: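 Yeast microsomes carrying recombinant CYP (Sacchrosomes). […] Substrates per isoform are 7-ethoxyresorufin, 3-cyano-7-ethoxycoumarin, EOMCC or dibenzylfluorescein, read as endpoint fluorescence. Background from compound-only wells without enzyme is subtracted. Independent triplicate runs; α-naphthoflavone positive control.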

Cytochrome P450 2C19 = Cytochrome P450 2C19 (Homo sapiens, UniProt P33261); experiment: Inhibition of human recombinant CYP2C19 expressed in HEK293 cells using 3-cyano-7-ethoxycoumarin substrate substrate preincubated for 30 mins followed by substrate addition and measured after 60 mins by fluorescence assay relative to control; format: ADME, cell-based
Summary of the method: (§1)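 HEK293 cells adapted to suspension and transiently transfected with pcDNA3.1 plasmids carrying the individual CYP; 100×10^3 cells per well in triplicate. […] Fluorogenic substrate is then added at 5 μM and fluorescence read for 60 min.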

Cytochrome P450 1B1 = biological target: T2, Cytochrome P450 1B1 (Homo sapiens, UniProt Q16678); experiment: Inhibition of human recombinant CYP1B1 expressed in HEK293 cells using 7-ethoxyresorufin substrate substrate preincubated for 30 mins followed by substrate addition and measured after 60 mins by fluorescence assay relative to control; format: ADME, cell-based; summary of the method: as §1
T2 sequence (Q16678 whole entry): T1 sequence (Q16678 whole entry)

Cytochrome P450 1A2 = biological target: T3, Cytochrome P450 1A2 (Homo sapiens, UniProt P05177); experiment: Inhibition of human recombinant CYP1A2 expressed in HEK293 cells using 3-cyano-7-ethoxycoumarin substrate preincubated for 30 mins followed by substrate addition and measured after 60 mins by fluorescence assay relative to control; format: ADME, cell-based; summary of the method: as §1
T3 sequence (P05177 whole entry): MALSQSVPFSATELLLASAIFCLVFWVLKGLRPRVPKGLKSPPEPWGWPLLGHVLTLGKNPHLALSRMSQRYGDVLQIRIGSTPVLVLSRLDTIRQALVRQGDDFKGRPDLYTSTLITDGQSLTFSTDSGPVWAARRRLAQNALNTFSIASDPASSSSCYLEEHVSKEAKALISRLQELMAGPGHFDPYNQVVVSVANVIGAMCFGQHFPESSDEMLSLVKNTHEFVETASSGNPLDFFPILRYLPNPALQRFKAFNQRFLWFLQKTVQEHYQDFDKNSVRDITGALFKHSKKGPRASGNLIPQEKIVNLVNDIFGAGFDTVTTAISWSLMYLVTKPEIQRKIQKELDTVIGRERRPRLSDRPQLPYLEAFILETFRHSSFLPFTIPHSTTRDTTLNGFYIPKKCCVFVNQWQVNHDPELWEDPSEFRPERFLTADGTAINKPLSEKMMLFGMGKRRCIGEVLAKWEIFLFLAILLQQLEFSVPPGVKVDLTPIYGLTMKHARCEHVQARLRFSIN

Sequence of Cytochrome P450 2C19 (P33261 whole entry): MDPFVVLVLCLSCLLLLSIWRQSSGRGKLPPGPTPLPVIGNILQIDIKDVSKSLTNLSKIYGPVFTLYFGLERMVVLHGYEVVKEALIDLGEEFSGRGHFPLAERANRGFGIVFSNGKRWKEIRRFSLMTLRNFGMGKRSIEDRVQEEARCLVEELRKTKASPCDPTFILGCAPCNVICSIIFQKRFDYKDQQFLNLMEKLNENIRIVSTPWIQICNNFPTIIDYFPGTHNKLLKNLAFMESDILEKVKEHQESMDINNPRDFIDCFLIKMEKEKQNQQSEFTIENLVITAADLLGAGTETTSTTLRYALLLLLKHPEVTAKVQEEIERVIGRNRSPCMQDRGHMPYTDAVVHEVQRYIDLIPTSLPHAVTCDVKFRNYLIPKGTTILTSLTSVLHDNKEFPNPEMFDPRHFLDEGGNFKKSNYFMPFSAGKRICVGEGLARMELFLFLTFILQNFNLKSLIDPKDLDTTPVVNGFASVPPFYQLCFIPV

SMILES | inhibition at 10 µM (CYP1B1) [%] | IC50 (Cytochrome P450 2C19) [nM] | IC50 (Cytochrome P450 1B1) [nM] | IC50 (Cytochrome P450 1A2) [nM] | Ki (Cytochrome P450 1A2) [nM]
COc1c2ccoc2cc2oc(=O)ccc12 [BERGAPTEN] | 20 | > 10000 | 15300 | 90 | 60
COc1c2ccoc2c(OC)c2oc(=O)ccc12 [ISOPIMPINELLIN] | 55 | > 10000 | 6380 | 40 | 28
